Source: PubChem BioAssay
A selection: hits, their analogues and other compounds. The true share with any hit is near 1.5%.
NR2E3 ag-1 = agonists of human NR2E3 nuclear receptor. 360,000 tested, 0.35% active. CHO-S Gal4-NCOR/VP16-NR2E3 two-hybrid, luciferase. inhibition of corepressor binding, % at 3.98 µM. Q9Y5X4;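 active = inhibition above the mean of all tested compounds plus 3 SD, cut at about 70% in these data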;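 also: higher means lower luciferase signal from less NR2E3 corepressor binding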
Target sequence (Q9Y5X4 whole entry, looked up, the tested form may be a part): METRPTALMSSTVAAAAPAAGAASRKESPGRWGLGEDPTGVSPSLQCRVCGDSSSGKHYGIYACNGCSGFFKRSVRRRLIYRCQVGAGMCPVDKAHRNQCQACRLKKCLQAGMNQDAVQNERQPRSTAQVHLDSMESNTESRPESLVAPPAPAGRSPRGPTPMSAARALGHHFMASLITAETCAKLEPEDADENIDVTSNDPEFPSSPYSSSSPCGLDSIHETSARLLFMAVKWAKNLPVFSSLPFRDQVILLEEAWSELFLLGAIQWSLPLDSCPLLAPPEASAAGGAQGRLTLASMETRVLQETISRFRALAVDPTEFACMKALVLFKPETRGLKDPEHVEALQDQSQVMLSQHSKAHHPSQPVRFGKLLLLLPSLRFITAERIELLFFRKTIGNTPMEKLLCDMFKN
Rev-erbA mod = modulates human Rev-erb alpha binding to DNA; 370,000 tested, 0.79% active; Rev-erbα–FITC-DNA binding, fluorescence polarization, 90 min; activity, % at 10 µM;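 active = activity above about 14%, limit read from the data; passing the limit was not always enough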
PG9 binder = small molecules binding HIV-1 gp120 antibody PG9. TR-FRET gp120-PG9 antibody binding. inhibition, % at 6.7 µM. 360,000 tested, 0.43% active; in the data active = inhibition above about 8.5%
NR2E3 ag-2 = agonists of human nuclear receptor NR2E3; Q9Y5X4; GST-NR2E3/biotin-RetCOR TR-FRET, 1536-well; inhibition of corepressor binding, % at 4.78 µM; 320,000 tested, 0.12% active; AID 2300;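 active = percent inhibition above the cutoff of mean plus 3 SD of all tested compounds, set per screening campaign, cut at about 20% in these data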
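Material: NR2E3–RetCOR corepressor complex | Quantity: 1.35 nM GST-tagged NR2E3 final | Schedule: 5 h at 4 °C | Replication: Singlicate compound wells | Reagent: RetCOR corepressor, biotinylated, 7 nM | Controls: Biotin wells as high control, 0.6% DMSO wells as low control | Signal: TR-FRET, Eu(K)-anti-GST donor, streptavidin-D2 acceptor, ex 340, em 617/671 nm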
NR2E3 ag conf = NR2E3 agonism confirmed in two-hybrid assay | shares compounds with NR2E3 ag-1 | CHO-S mammalian two-hybrid NR2E3-NCOR, luciferase luminescence | inhibition, % at 3.98 µM | 2,300 tested, 51% active | AID 624378;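 active = average inhibition above a cutoff equal to the mean inhibition of all tested compounds plus one SD, cut at about 70% in these data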
VP16 counter = reduces GAL4-VP16 reporter signal in NR2E3 counterscreen; shares compounds with NR2E3 ag-1; CHO-S GAL4-VP16 luciferase reporter, luminescence; inhibition, % at 3.98 µM; 2,300 tested, 29% active; AID 624379;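 active = mean inhibition above a cutoff equal to the average over all tested compounds plus one standard deviation, cut at about 70% in these data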;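 also: luciferase from a UAS reporter driven by GAL4-VP16 transactivation; higher means less reporter light so more repression of VP16 activity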
PG9 bind confirm = PG9 antibody binding, confirmed; shares compounds with PG9 binder; TR-FRET PG9 antibody binding, biochemical; inhibition, % at 6.7 µM; 1,500 tested, 90% active; AID 651571; in the data active = inhibition above about 9%
PGV04 counter = binds control antibody PGV04 in PG9 binder counter-screen; 1,500 tested, 95% active; inhibition, % at 6.7 µM; AID 651604; TR-FRET PGV04 antibody-gp120 binding, biochemical; shares compounds with PG9 binder; in the data active = inhibition above about 9.5%
Rev-erbA confirm = Rev-erb alpha (human) modulation, hit confirmation; 3,000 tested, 61% active; activation, % at 25 µM; shares compounds with Rev-erbA mod; AID 1259319; Rev-erb alpha FITC-DNA binding, fluorescence polarization, 90 min;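 active = activation at or above a set limit, or at least 3 SD above the negative control mean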
RORg counter = RORgamma DNA-binding activity, dose-response counter-screen; shares compounds with Rev-erbA mod; purified RORgamma protein-FITC-DNA binding, fluorescence polarization; IC50, µM; 910 tested, 8% active; AID 1259320;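 active = Compounds whose fitted half-maximal concentration for disrupting protein-DNA binding is below 10 micromolar; the record names Rev-erb in its text, so the target is in doubt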
Of the large screens only hits and unclear results are named; the others gave an inactive call (follow-up assays come after a bar, where shown).

CCCC[C@H]1C2CC(OC(=O)Nc3cccc(Br)c3)C(C2)[C@H]2CCCCN21 (stereo not given in full)	none (no result: NR2E3 ag-1, PG9 binder, NR2E3 ag-2)
CCCOc1ccc(/C(O)=C2/C(=O)C(=O)N(c3ccccn3)C2c2ccc(OC)cc2)cc1C (stereo not given)	PG9 binder 17.1 | PG9 bind confirm 25.4 | PGV04 counter 36.0
Oc1[nH]c2ccc(Br)cc2c1N=NC(=S)N1CCOCC1	NR2E3 ag-1 97.7, Rev-erbA mod 18.9 | NR2E3 ag conf 90.0 | VP16 counter inactive | Rev-erbA confirm 24.0
O=C(COC(=O)c1ccccc1NC(=O)c1ccco1)Nc1ccc2c(c1)OCO2	PG9 binder 11.4 | PG9 bind confirm 9.2 | PGV04 counter 11.9
COc1ccccc1CNS(=O)(=O)c1ccc(-c2cnc(C3CC3)o2)cc1	none | NR2E3 ag conf inactive | VP16 counter inactive
COC(=O)c1c(NC(=O)CN2C(=O)NC3(CCc4ccccc4C3)C2=O)sc2c1CCCCC2 (stereo not given)	Rev-erbA mod 30.4, PG9 binder 15.0 | PG9 bind confirm 21.9 | PGV04 counter 34.3 | Rev-erbA confirm 25.8
O=C(CSc1nnnn1-c1ccccc1)Nc1nsc(-c2ccc(Cl)cc2)n1	Rev-erbA mod 26.5 | NR2E3 ag conf 98.5 | VP16 counter inactive | Rev-erbA confirm 43.3
COC(=O)c1ccccc1NC(=O)COc1ccc2c(c1)OCO2	PG9 binder 9.2 | PG9 bind confirm inactive | PGV04 counter inactive
C=CCN1C(C(=O)OC)CN(Cc2cn(Cc3ccc(Cl)cc3)nn2)CCS1(=O)=O (stereo not given)	none (no result: NR2E3 ag-1, PG9 binder, NR2E3 ag-2)
CC(=O)O[C@]1(C(C)=O)CCC2C3C=C(C)C4=CC(=O)CCC4(C)C3CCC21C (stereo not given in full)	none (no result: NR2E3 ag-1, PG9 binder, NR2E3 ag-2)
CCOc1ccccc1NS(=O)(=O)c1ccc(-c2cnc(C3CC3)o2)cc1	none | NR2E3 ag conf inactive | VP16 counter inactive
CCCCCC[n+]1ccccc1/C=C/c1ccc(N(C)C)cc1	NR2E3 ag-1 87.8, Rev-erbA mod 33.9 (no result: NR2E3 ag-2) | NR2E3 ag conf 98.2 | VP16 counter 79.8 | Rev-erbA confirm 36.9 | RORg counter inactive
COc1ccc(C(=O)Nc2nnc(Cc3cccs3)s2)cc1OC	Rev-erbA mod 46.4, PG9 binder 33.1 | NR2E3 ag conf inactive | VP16 counter inactive | PG9 bind confirm 45.2 | PGV04 counter 75.2 | Rev-erbA confirm 47.2 | RORg counter inactive
Nc1ccn(C2O[C@H](CO)[C@@H](O)[C@@H]2O)c(=O)n1 (stereo not given in full)	none (no result: NR2E3 ag-1, PG9 binder, NR2E3 ag-2)
O=C(CSc1nc2ccccc2c(=O)[nH]1)Nc1ccc(N2CCOCC2)c(Cl)c1	none | NR2E3 ag conf inactive | VP16 counter inactive
COc1cccc(NC(=O)CSc2nc3ncc(Br)cc3[nH]2)c1	Rev-erbA mod 104.1, PG9 binder 22.2 | NR2E3 ag conf 79.6 | VP16 counter inactive | PG9 bind confirm inactive | PGV04 counter 10.8 | Rev-erbA confirm 100.8 | RORg counter inactive
CCNc1nc(Cl)nc(-c2cn(-c3ccccc3)c3ccccc23)n1	Rev-erbA mod 42.0, PG9 binder 10.7 | PG9 bind confirm 9.0 | PGV04 counter 9.4 | Rev-erbA confirm inactive
COc1ccccc1CCNC(=O)CSc1ccc(-c2cccs2)nn1	none
CCCOc1ccc(C(=O)Nc2nc(C)c(Cc3ccc4c(c3)OCO4)s2)cc1	Rev-erbA mod 128.2, PG9 binder 61.4 | PG9 bind confirm 25.4 | PGV04 counter 31.1 | Rev-erbA confirm 82.8 | RORg counter inactive
Cc1ccc2nc(SCC(=O)Nc3ccc4c(c3)CCC4)[nH]c2c1	none
O=S(=O)(O)OC[C@H]1O[C@@](COS(=O)(=O)O)(O[C@H]2O[C@H](COS(=O)(=O)O)[C@@H](OS(=O)(=O)O)[C@H](OS(=O)(=O)O)[C@H]2OS(=O)(=O)O)[C@@H](OS(=O)(=O)O)[C@@H]1OS(=O)(=O)O	none (no result: NR2E3 ag-1, PG9 binder, NR2E3 ag-2)
Cc1ccc(-c2cc3ncc(C#N)c(N)n3n2)cc1	Rev-erbA mod 47.1, PG9 binder 36.7 | PG9 bind confirm 48.0 | PGV04 counter 63.2 | Rev-erbA confirm inactive
Cc1ccc(CN2CC(N3CCN(CCO)CC3)CS2(=O)=O)cc1 (stereo not given)	none (no result: NR2E3 ag-2)
O=C1c2cccc3c(O)ccc(c23)C(=O)N1Cc1ccccc1	Rev-erbA mod 73.4 | NR2E3 ag conf 81.7 | VP16 counter inactive | Rev-erbA confirm 73.0 | RORg counter inactive
C=Cc1c(C)/c2[n-]/c1=C\c1[n-]c(c(CC)c1C)/C=c1\[n-]c3c(c1C)C(=O)C(C(=O)O)C=3c1[n-]c(c(C)c1CCC(=O)O)\C=2.[Cu] (stereo not given)	none (no result: NR2E3 ag-1, PG9 binder, NR2E3 ag-2)
CCOC(=O)c1nn(-c2cccc(OC)c2)c2nc(CC)c(C#N)c(=O)n12	Rev-erbA mod 37.3, PG9 binder 27.5 | PG9 bind confirm 21.3 | PGV04 counter 25.2 | Rev-erbA confirm inactive
COc1ccc(C(=O)C2CCN(c3ncnc4sccc34)CC2)cc1	none (no result: NR2E3 ag-1, PG9 binder, NR2E3 ag-2)
Cc1ccccc1Nc1nc(N)nc(CSc2nc3ccccc3c(=O)n2C)n1	NR2E3 ag-1 87.9, PG9 binder 26.2 | NR2E3 ag conf inactive | VP16 counter inactive | PG9 bind confirm 72.9 | PGV04 counter 81.7
Nc1nc(-c2ccccc2)c(N=Nc2cccc3ccccc23)s1	none
Cc1ccc(C)c(N2CCN(c3ccc4cc(S(=O)(=O)N5CCCCC5)ccc4n3)CC2)c1	none
Cc1cc(C(=O)NC2CCCc3c2cnn3-c2cccc(C)c2C)no1 (stereo not given)	none
CCN1/C(=C/c2ccc3cccc(C)c3[n+]2CC)Sc2ccccc21	NR2E3 ag-1 86.0, Rev-erbA mod 47.8 | NR2E3 ag conf 96.9 | VP16 counter 85.3 | Rev-erbA confirm 70.6 | RORg counter inactive
O=C(NCc1ccccc1)N1CCN(c2ccc(Cl)c(Cl)c2)CC1	NR2E3 ag-1 77 | NR2E3 ag conf 93 | VP16 counter 76
Cc1c(CCCN)c2ccccc2n1Cc1ccccc1	none | NR2E3 ag conf inactive | VP16 counter inactive
NS(=O)(=O)c1ccc2nc(NC(=O)c3ccc4ncsc4c3)sc2c1	none (no result: Rev-erbA mod, PG9 binder)
CCNC(=S)NNC(=O)CSc1nc2ccccc2c(=O)n1-c1ccc(Cl)cc1	none (no result: NR2E3 ag-1, PG9 binder, NR2E3 ag-2)
c1ccc(CSc2ncccc2-c2nc3ccccc3[nH]2)cc1	none (no result: NR2E3 ag-1, PG9 binder, NR2E3 ag-2)
N#Cc1c(-c2cccs2)nc(SCc2ccc(Cl)cc2)[nH]c1=O	NR2E3 ag-1 78.1, PG9 binder 46.9 (no result: NR2E3 ag-2) | NR2E3 ag conf 97.3 | VP16 counter inactive | PG9 bind confirm 50.0 | PGV04 counter 61.2
Cc1cc(C(=O)CSc2nc3ccccc3c(=O)n2C)c(C)n1Cc1ccc2c(c1)OCO2	Rev-erbA mod 41.7 | NR2E3 ag conf 94.8 | VP16 counter 76.2 | Rev-erbA confirm inactive
Cc1ccc2nc(NC(=O)c3ccc4c(c3)OCO4)sc2c1	Rev-erbA mod 28.6, PG9 binder 17.9 | PG9 bind confirm 20.8 | PGV04 counter 31.6 | Rev-erbA confirm inactive
